Screening data: PubChem BioAssay, The Scripps Research Institute Molecular Screening Center
Sampled rows, rich in hits. Any-hit rate of the full collection: about 1.9%.
M4 PAM – human M4 muscarinic receptor positive allosteric modulators, primary screen, CHO-K1 cells, Fluo-8 calcium fluorescence | Muscarinic acetylcholine receptor M4 (Homo sapiens), P08173 | CHO-K1 hM4/Gqi5, ACh EC20; 0% = ACh EC20, 100% = maximal ACh | activation, % at 3 µM | actives 0.4% (n = 360,000) | AID 624126, 2012;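 active = activation above its plate's cutoff, the mean activation of sample wells plus 3 SD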
CHRM4 agonist – human M4 muscarinic receptor agonists, primary screen, CHO-K1 cells, Fluo-8 calcium fluorescence. Muscarinic acetylcholine receptor M4 (Homo sapiens), P08173. CHO-K1 hM4/Gqi5; vehicle 0%, full acetylcholine response 100%. activation, % at 3 µM. actives 0.14% (n = 360,000). AID 624127, 2012;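 active = activation above the run mean over all test wells plus 3 SD, cut at about 32% in these data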;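 also: peak over basal fluorescence ratio per well then scaled between controls; 0% = DMSO wells and 100% = acetylcholine at EC100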
CHRM5 PAM – human M5 muscarinic receptor positive allosteric modulators, primary screen, CHO-K1 cells, Fluo-8 calcium fluorescence. Muscarinic acetylcholine receptor M5 (Homo sapiens), P08912. CHO-K1 hM5, ACh EC20 PAM; 0% = ACh EC20, 100% = ACh EC100. activation, % at 3 µM. actives 0.3% (n = 360,000). AID 624038, 2012;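 active = activation above the run cutoff, the mean activation of all test compounds plus 3 SD, cut at about 18% in these data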
Target sequence (P08912 whole entry, looked up): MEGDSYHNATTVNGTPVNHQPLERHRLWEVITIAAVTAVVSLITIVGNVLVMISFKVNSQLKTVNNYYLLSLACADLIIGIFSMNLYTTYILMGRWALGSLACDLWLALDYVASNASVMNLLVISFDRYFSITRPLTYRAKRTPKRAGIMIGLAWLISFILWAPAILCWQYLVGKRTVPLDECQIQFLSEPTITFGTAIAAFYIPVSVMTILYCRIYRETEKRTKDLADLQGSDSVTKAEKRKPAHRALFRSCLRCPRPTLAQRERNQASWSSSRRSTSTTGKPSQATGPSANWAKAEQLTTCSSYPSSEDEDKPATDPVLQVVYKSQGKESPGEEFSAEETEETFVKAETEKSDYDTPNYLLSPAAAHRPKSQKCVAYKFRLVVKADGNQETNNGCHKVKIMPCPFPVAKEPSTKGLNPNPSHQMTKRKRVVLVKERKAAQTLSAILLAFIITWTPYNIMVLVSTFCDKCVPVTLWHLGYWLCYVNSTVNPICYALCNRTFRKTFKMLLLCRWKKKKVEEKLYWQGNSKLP
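System: CHO-K1 cell line with stable human muscarinic M5 receptor expression | Also added: EC20 acetylcholine as agonist stimulus | Compound: One concentration, 3 µM final (nominal) | Timing: Fluo-8 loading 80 min at 37 °C plus 30 min room temperature | Measured by: Fluo-8 calcium dye fluorescence, kinetic read | Read-out basis: % activation, ACh-normalized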
M5 ag – human M5 muscarinic receptor agonists, primary screen, CHO-K1 cells, Fluo-8 calcium fluorescence | Muscarinic acetylcholine receptor M5 (Homo sapiens), P08912 | CHO-K1 hM5 cells; 0% DMSO wells, 100% maximal acetylcholine response | activation, % at 3 µM | actives 0.19% (n = 360,000) | AID 624037, 2012;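 active = activation above the run's mean over test compounds plus 3 SD, cut at about 23% in these data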;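 also: signal is peak over basal fluorescence ratio across the kinetic read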
M5 antag – human M5 muscarinic receptor antagonists, primary screen, CHO cells, Fluo-8 calcium fluorescence; CHO-hM5 cells, ACh EC80; actives 0.59% (n = 360,000); inhibition, % at 3 µM;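 active = inhibition above a per-plate cutoff, the mean of that plate's test compounds plus 3 SD, cut at about 27% in these data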;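 also: 0% = acetylcholine EC80 with DMSO and 100% = DMSO without agonist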
CHRM4 antagonist – human M4 muscarinic receptor antagonists, primary screen, CHO cells, Fluo-8 calcium fluorescence; Muscarinic acetylcholine receptor M4 (Homo sapiens), P08173; CHO-hM4 cells, ACh EC80; inhibition, % at 3 µM; actives 0.73% (n = 360,000);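 active = inhibition above its plate's cutoff, the mean inhibition of sample wells plus 3 SD, cut at about 27% in these data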;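 also: 0% = acetylcholine EC80 with DMSO and 100% = DMSO without agonist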
* marks the source's active call; other numbers are inactive results.

SMILES	M4 PAM	CHRM4 agonist	CHRM5 PAM	M5 ag	M5 antag	CHRM4 antagonist
CCOC(=O)c1c(NC(=O)CN2CCN(S(=O)(=O)c3cc(Cl)ccc3Cl)CC2)sc(C(=O)N(C)C)c1C	-13	8	-18	-10	16	41*
CC1CCC(C(C)C)C(OCC(O)C[N+]2(C)CCCCC2)C1 (stereo not drawn)	-19	1	-14	-13	4	9
CCN(CC)CCC#CC(O)(c1ccccc1)c1ccccc1	-18	0	-18	-8	99*	84*
Fc1ccc(C2N(c3ccccc3)C(=S)N3CCCN23)cc1 (stereo not drawn)	-23	-1	-4	-18	8	11
O=c1cc(CN2CC(O)Cc3ccc4ccccc4c32)nc2sccn12 (stereo not drawn)	6	4	0	-3	4	4
FC(F)(F)c1cc(-c2ccccc2)nc(N2CCCCCC2)n1	14	1	0	-1	0	-2
COCCN1C[C@@H](CO)O[C@@H](n2cnc3c(NCc4ccco4)ncnc32)C1	-2	0	-3	1	3	-2
NC(=O)CCCn1c(C(=O)c2cc(Cl)c(N)c(Cl)c2)c2ccc(C(F)(F)F)cc2[n+]1[O-]	9	7	-2	3	12	-9
O=C(NCc1ccccc1)C(=O)c1cn(CC(=O)N2CCOCC2)c2ccccc12	1	2	4	1	1	-3
Cc1nn(CC(=O)NCc2cccc(F)c2)c(=O)c2cccn12	2	1	-5	-5	29*	0
CCc1noc(C)c1C(=O)N(C)CC(=O)Nc1ccc(Br)cc1C	5	1	-2	-1	-13	-11
CCOc1ccc(CCNC(=O)Cn2cccc2C(=O)c2ccccc2)cc1OCC	-6	0	-1	-3	11	12
O=C(CCNC(=O)c1ccc(Br)cc1)NCc1ccco1	5	2	1	3	-17	-5
CCCCNC(=O)CN(C1CCCCC1)S(C)(=O)=O	0	0	6	1	-5	12
O=C(/C=C/c1ccc(F)cc1)NC(=S)NNC(=O)c1cnccn1	13	1	2	2	0	30*
CCOC(=O)CC1CCCCN1C(=O)c1cc(COc2cccc3cnccc23)on1 (stereo not drawn)	-13	32*	-15	10	40*	55*
CCOC(=O)CSc1nc(C)nc2c1sc1nc(C)c(C(C)=O)c(-c3ccc(OC)cc3)c12	20*	1	-1	1	5	8
Cc1cc(C(=O)N/N=C/c2c(C)nn(-c3ccccc3)c2C)n[nH]1	-6	1	19*	-2	-13	-2
CC(Sc1ccc(S(=O)(=O)N2CCOCC2)cc1[N+](=O)[O-])C(=O)O (stereo not drawn)	23*	2	7	-3	1	-12
CC1(C)CN=C(NC2CCCCC2)S1	-14	1	-9	-6	11	43*
OC(c1ccccn1)(c1ccccn1)c1ccccn1	9	2	-2	-1	0	-2
CCc1ccc(C(=O)Nc2ccc3c(c2)n(C)c(=O)n3C)cc1	-4	1	24*	2	-18	-6
CC(C)CCNC(=O)C1(C)CCN1Cc1ccc(-c2ccccn2)cc1 (stereo not drawn)	-7	5	-8	-2	3	-23
Cc1cccc(C)c1NC(=O)COC(=O)c1cccc2c1C(=O)c1ccccc1C2=O	-6	3	-9	1	1	5
COc1ccc(S(=O)(=O)N2CC3CCCN3c3cc(C(F)(F)F)ccc32)cc1 (stereo not drawn)	-2	0	-11	-9	-2	2
SMILES	M4 PAM	CHRM4 agonist	CHRM5 PAM	M5 ag	M5 antag	CHRM4 antagonist
COc1ccc(CC2=CC(=O)c3ccccc3C2=O)cc1	-5	9	2	7	11	33*
COc1ccc(C(=O)/C=C/c2ccc3c(c2)OCCO3)cc1	-12	2	-3	-5	2	16
COc1ccc(NC(=O)c2ccc3c(c2)OCO3)cc1Cl	5	4	29*	1	-3	-9
CN(C)CC/C=C1/c2ccc(F)cc2Sc2ccc(Cl)cc21	-16	12	-29	-19	99*	100*
O=c1c(-c2ccccc2)c(O)c2cccc3c2n1CCC3	17*	0	2	-3	-3	-15
COc1cccc(C(C(=O)NC2CCCC2)N(C(=O)c2ccco2)c2ccc(NC(C)=O)cc2)c1OC (stereo not drawn)	21*	2	-1	-4	12	-9
c1ccc(C2[C@H]3CN(CC4CCCCC4)[C@H](c4ccccc4)C34CC2(c2cccnc2)C4)cc1 (stereo partly drawn)	-13	2	-32	-13	16	31*
COc1ccc(CN(CC(=O)NCc2ccc(F)cc2)C(=O)CCC(=O)Nc2cc(C)ccn2)cc1	-2	3	4	-2	1	-7
CCOC(=O)c1cnc2ccc(Br)cc2c1NCCO	20*	1	0	3	-2	-12
COCCN(CC(=O)Nc1cccc(C)c1C)C(=O)Cn1c(=O)cnc2ccccc21	0	0	12	2	1	4
CCC(C)N(CCNC(=O)CC1Oc2ccc(C)cc2NC1=O)C1CCCCC1 (stereo not drawn)	-18	0	-22	-6	18	71*
COC(=O)C[C@H]1C=C[C@@H](NC(=O)c2ccncc2)[C@@H](CO)O1	6	2	-4	-1	8	1
Cc1ccc(NC(=O)c2snc3ccc(Cl)cc23)cc1C	9	2	-12	-7	31*	-3
CCN(CC)S(=O)(=O)c1ccc(N2CCOCC2)c(NC(=O)c2[nH]c(C)c(C(C)=O)c2C)c1	29*	9	-3	3	11	-3
O=C(O)c1ccccc1NS(=O)(=O)c1ccc(NN=Cc2ccccc2F)c([N+](=O)[O-])c1	24*	-1	10	1	-6	-19
CCOc1ccc2c(c1)c(N=O)c(O)n2C	7	0	20*	0	3	3
CCOc1cc(N2CCOCC2)c(OCC)cc1NC(=S)NCCCOC	-3	1	5	-3	7	-7
O=[N+]([O-])c1ccc(C=CC=Cc2ccccc2)cc1	6	1	-2	1	8	4
